The nature of data set [1]: Cytotoxicity against rat WB344 cells at 100 uM after 24 hrs. The format is cell-based. Conditions: wb344, 24 h. Put shortly:
(§1)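 Neutral red uptake: cells in DMEM were grown ~24 h, then given compounds in DMSO for 24 h, then NR-containing medium ([…] as printed) for 3 h. Cells were PBS-washed, fixed 15 min in 0.5% formaldehyde/1% CaCl2, and dye extracted in 1% HOAc/50% EtOH with 20 min shaking. Read at A540 as % of DMSO control; mean of three independent measurements.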

The nature of data set [2]: Cytotoxicity against rat WB344 cells after 24 hrs. It is filed as cell-based. Conditions: WB344, 24 h. Put shortly: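 Epithelioid cells were cultured in DMEM ~24 h, exposed 24 h to DMSO-dissolved compounds, then to neutral red for 3 h. After formaldehyde/CaCl2 fixation, dye was extracted in acidified ethanol and read at 540 nm. Inhibition = (1 − T/C) × 100 against control OD540; IC50 taken from dose-response curves.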

Data set [3] is described as follows: Cytotoxicity against rat WB344 cells at 25 uM after 24 hrs. It is filed as cell-based. Conditions: wb344, 24 h. Put shortly:
as §1

The subject of data set [4] is Radical scavenging activity. Briefly: Antioxidant activity assessed as DPPH radical scavenging activity at 10 uM by TEAC assay. The format is functional. Summed up:
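Test solutions of 10 µM in MeOH were mixed 0.2 mL to 1.8 mL with methanolic DPPH at 22 mg/L. Absorbance at 517 nm was read every minute for 5 min, then every 5 min up to 30 min. Activity was followed over time and expressed as Trolox equivalent antioxidant capacity (TEAC).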
A general note: DPPH is a stable violet radical that fades when it is reduced.

Data set [5] in a line: Cytotoxicity against rat WB344 cells at 5 uM after 24 hrs. It is filed as cell-based. The conditions noted are these: wb344, 24 h. Summed up: as §1

The values below come from ChEMBL document CHEMBL1140640, “C-geranyl compounds from Paulownia tomentosa fruits” (J Nat Prod, 2007).

pIC50: −log10 of the molar value.

As to `COc1cc([C@@H]2CC(=O)c3c(cc(O)c(C/C=C(\C)CCC=C(C)C)c3O)O2)ccc1O`, the Activity in data set [1] turned out to be 2%; in data set [3] it was 73%; in data set [5], 100%. Moreover, in data set [2], the pIC50 (usually the IC50 on a negative log10 scale, so that one unit is a factor of ten) is 4.52. Moreover, the Trolox equivalent antioxidant capacity (TEAC) in data set [4] was 0.8.

For `C=C(C)C(O)CC/C(C)=C/Cc1c(O)cc2c(c1O)C(=O)[C@H](O)[C@@H](c1ccc(O)c(OC)c1)O2` (stereo not given in full), in data set [4], the Trolox equivalent antioxidant capacity (TEAC) came to 2.

Regarding `CC(C)=CCC/C(C)=C/Cc1c(O)cc2c(c1O)C(=O)C[C@@H](c1ccc(O)cc1)O2` [BONANNIONE A], the Activity in data set [1] is listed as 9%; in data set [3], 95%; in data set [5], 97%. The Trolox equivalent antioxidant capacity (TEAC) in data set [4] worked out at 0.4.

Consider `CC(C)=CCC/C(C)=C/Cc1c(O)cc2c(c1O)C(=O)C[C@@H](c1ccc(O)c(O)c1)O2` [NYMPHAEOL A], for which the Activity in data set [1] came to 2%; in data set [3], 57%; in data set [5] it was 98%. For the same molecule, in data set [2], the pIC50 was 4.84. Besides, in data set [4], the Trolox equivalent antioxidant capacity (TEAC) worked out at 5.2.
